According to ChEMBL document CHEMBL3352196, “Synthesis, structural characterization and effect on human granulocyte intracellular cAMP levels of abscisic acid analogs” (Bioorg Med Chem, 2015):
pIC50: −log10 of the molar value. Calls of active or inactive are those of the source. The calls are words filed in the database; no cut-off is given here.

Columns and labels:
Homo sapiens [1] = species on record: Homo sapiens; assay: Inhibition of 1 uM ABA-induced Increase in intracellular cAMP level in human granulocytes at 50 uM incubated for 1 min at 25 degC; type: functional, cell-based
Outline: (§1)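 Cells were rested overnight, then resuspended at 1.5 × 10⁷/ml in HBSS containing Ca and Mg. After a 5 min preincubation at 25 °C with Ro-20-1724 (PDE inhibitor), aliquots received ABA with or without analog for 1 min at 25 °C; untreated cells were the control. Cold perchloric acid ended the reaction; lysate was spun, neutralized with K2CO3 to pH 7.5, and cleared of KClO4. cAMP was measured by [³H]-cAMP radioimmunoassay and given as increase over control.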

Homo sapiens [2] = species on record: Homo sapiens; assay: Increase in intracellular cAMP level in human granulocytes at 1 to 50 uM incubated for 1 min at 25 degC; type: functional, cell-based
Outline: (§2)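 Human granulocytes were rested overnight after purification, pelleted at 200×g for 5 min, and resuspended at 1.5 × 10⁷/ml in HBSS with Ca and Mg. Cells were preincubated 5 min at 25 °C with the PDE inhibitor Ro-20-1724, then given analog alone for 1 min at 25 °C. Perchloric acid at 4 °C stopped the reaction, and supernatant was neutralized to pH 7.5 with K2CO3. cAMP was read by [³H]-cAMP competitive radioimmunoassay and reported relative to untreated cells.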

Homo sapiens [3] = species on record: Homo sapiens; assay: (§3) Increase in intracellular cAMP level in human granulocytes at 1 uM incubated for 1 min at 25 degC; type: functional; outline: as §2
Homo sapiens [4] = species on record: Homo sapiens; assay: Inhibition of 1 uM ABA-induced Increase in intracellular cAMP level in human granulocytes at 1 to 10 uM incubated for 1 min at 25 degC; type: functional, cell-based; outline: as §1
Homo sapiens [5] = species on record: Homo sapiens; assay: Increase in intracellular cAMP level in human granulocytes at 50 uM incubated for 1 min at 25 degC; type: functional, cell-based; outline: as §2
[6] = Inhibition of 1 uM ABA-induced Increase in intracellular cAMP level in human granulocytes incubated for 1 min at 25 degC; type: functional, cell-based; outline: as §1
LanC-like protein 2 = target: T1, LanC-like protein 2 (Homo sapiens, UniProt Q9NS86); assay: Inhibition of ABA binding to LANCL2 (unknown origin)
T1 sequence (Q9NS86 whole entry): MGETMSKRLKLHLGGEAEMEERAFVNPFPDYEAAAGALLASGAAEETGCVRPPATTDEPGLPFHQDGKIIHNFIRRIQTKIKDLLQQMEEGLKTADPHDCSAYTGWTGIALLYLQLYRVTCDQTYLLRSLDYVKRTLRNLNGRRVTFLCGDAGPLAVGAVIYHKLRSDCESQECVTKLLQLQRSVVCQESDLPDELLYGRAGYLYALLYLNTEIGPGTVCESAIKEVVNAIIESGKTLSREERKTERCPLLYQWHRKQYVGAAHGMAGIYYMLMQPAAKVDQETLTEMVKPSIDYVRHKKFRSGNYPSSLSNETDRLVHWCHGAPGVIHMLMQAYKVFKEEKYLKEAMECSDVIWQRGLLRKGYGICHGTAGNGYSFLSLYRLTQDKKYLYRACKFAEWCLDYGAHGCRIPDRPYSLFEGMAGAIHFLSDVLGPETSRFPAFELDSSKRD

Homo sapiens [7] = species on record: Homo sapiens; assay: Potentiation of 1 uM ABA-induced Increase in intracellular cAMP level in human granulocytes at 50 uM incubated for 1 min at 25 degC; type: functional, cell-based; outline: as §1
Homo sapiens [8] = species on record: Homo sapiens; assay: Increase in intracellular cAMP level in human granulocytes at 1 to 10 uM incubated for 1 min at 25 degC; type: functional, cell-based; outline: as §2
[9] = as §3; type: functional; outline: as §2

| Structure (SMILES) | inhibition (Homo sapiens [1]) | Activity (Homo sapiens [2]) | other results |
| --- | --- | --- | --- |
| COC(=O)/C=C(C)\C=C\C1(O)C(C)=CC(O)CC1(C)C (racemic) | inactive | inactive |  |
| CC1=CC(=O)CC(C)(C)C1(O)/C=C/C(C)=C\C(=O)Nc1ccccc1 (racemic) |  | Active | Activity (Homo sapiens [3]): Active |
| CC1=CC(=O)CC(C)(C)C1(O)/C=C/C(C)=C\C(=O)Nc1ccc(N)cc1 (racemic) | inactive | inactive |  |
| CC1=CC(=O)CC(C)(C)C1(O)/C=C/C(C)=C\C(=O)OCC(=O)OCC(=O)O (racemic) | Active |  | inhibition (Homo sapiens [4]): inactive; Activity (Homo sapiens [5]): inactive |
| CC1=CC(=O)O/C1=C\C1(O)C(C)=CC(=O)CC1(C)C (racemic) |  | Active |  |
| CCN(CC)C(=O)/C=C(C)\C=C\C1(O)C(C)=CC(=O)CC1(C)C (racemic) |  | Active |  |
| CC1=CC(O)CC(C)(C)C1(O)/C=C/C(C)=C\C(=O)OCC(=O)OC(C)(C)C (racemic) | inactive | inactive |  |
| CC(=C/C(=O)O)/C=C/C1(O)C(C)(C)CC(=O)C2OC21C (racemic) | Active |  | pIC50 [6]: 9.15; pIC50 (LanC-like protein 2): 8.18 |
| COC(=O)/C=C(C)\C=C\c1c(C)cc(OC(C)=O)c(C)c1C | inactive | inactive |  |
| CC1=CC(=O)CC(C)(C)C1(O)/C=C/C(C)=C\C(=O)OC(C)(C)C (racemic) |  | Active | Activity (Homo sapiens [7]): inactive |
| CC1=CC(O)CC(C)(C)C1(O)/C=C/C(C)=C\C(=O)O (racemic) |  | Active |  |
| CC1=CC(=O)CC(C)(C)C1(O)/C=C/C(C)=C\C(=O)OCC(=O)OC(C)(C)C (racemic) |  |  | Activity (Homo sapiens [8]): Active; Activity (Homo sapiens [3]): Active |
| COc1ccc(NC(=O)/C=C(C)\C=C\C2(O)C(C)=CC(=O)CC2(C)C)cc1 (racemic) |  | Active | Activity (Homo sapiens [3]): Active |
| CC(=O)/C=C/C12OC1(C)CCCC2(C)C (racemic) | inactive |  | Activity (Homo sapiens [8]): inactive; Activity (Homo sapiens [5]): Active |
| CC1=CC(=O)CC(C)(C)C1(O)/C=C/C(C)=C\CO (racemic) |  | Active |  |
| CC1=CC(O)CC(C)(C)C1(O)/C=C/C(C)=C\CO (racemic) |  | Active |  |
| CC(=O)OC1C=C(C)C(O)(/C=C/C(C)=C\C(=O)O)C(C)(C)C1 (racemic) |  | Active |  |
| COC(=O)/C=C(C)\C=C\C1(O)C(C)=CC(=O)CC1(C)C (racemic) |  | Active | Activity (Homo sapiens [7]): Active |
| CC1=CC(=O)CC(C)(C)[C@@]1(O)/C=C/C(C)=C\C(=O)O (racemic) [(+)-ABSCISIC ACID] |  |  | Activity [9]: 35% |
